Results collected from several papers.
Compare with care: the assays were run in different laboratories.
Target: Homeodomain-interacting protein kinase 4 (HIPK4, Homo sapiens, UniProt Q8NE63)
Sequence (Q8NE63 1-616, as in one of the studies): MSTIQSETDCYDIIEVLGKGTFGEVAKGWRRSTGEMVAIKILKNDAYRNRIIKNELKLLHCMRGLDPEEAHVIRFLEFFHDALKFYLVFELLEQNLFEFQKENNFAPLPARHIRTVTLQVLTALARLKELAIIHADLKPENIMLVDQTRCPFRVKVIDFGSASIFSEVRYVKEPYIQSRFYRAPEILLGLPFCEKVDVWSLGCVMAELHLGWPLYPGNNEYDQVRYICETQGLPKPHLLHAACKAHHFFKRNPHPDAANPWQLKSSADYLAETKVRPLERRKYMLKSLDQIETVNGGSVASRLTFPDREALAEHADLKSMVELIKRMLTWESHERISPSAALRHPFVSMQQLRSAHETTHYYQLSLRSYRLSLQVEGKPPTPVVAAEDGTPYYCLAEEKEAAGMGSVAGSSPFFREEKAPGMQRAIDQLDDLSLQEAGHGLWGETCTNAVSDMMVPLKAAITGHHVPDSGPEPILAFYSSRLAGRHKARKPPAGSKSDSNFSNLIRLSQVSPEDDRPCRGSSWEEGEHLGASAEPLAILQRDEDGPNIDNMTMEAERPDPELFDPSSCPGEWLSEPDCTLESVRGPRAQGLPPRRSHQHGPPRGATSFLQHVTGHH

| SMILES | observed | mode | method | tested at | endpoint | value |
| --- | --- | --- | --- | --- | --- | --- |
| Cn1cc(-c2cccc(N3CCc4c(sc5c4CC(C)(C)C5)C3=O)c2CO)cc(Nc2ccncn2)c1=O | enzyme activity | inhibitor |  | 1 µM | inhibition | 11% |
| CC(C)(C)c1cc(C=C(C#N)C#N)cc(Br)c1O | enzyme activity | inhibitor |  | 0.5 µM | remaining activity | 103% |
| Nc1ncc(-c2nc(N3CCOCC3)nc(N3CCOCC3)n2)c(C(F)F)n1 | binding |  | competition with immobilised ligand | 10 µM | remaining binding | 100% |
| Cn1cncc1[C@](O)(COc1ccc(C#N)cc1-c1ccc(OC(F)(F)F)cc1)c1ccc(C#N)cc1 | cell-free assay |  | competition with immobilised ligand | 1 µM | remaining binding | 86% |
| O=c1[nH]c2ccccc2n1C1CCN(Cc2ccc(-c3[nH]c4cc5ncnc5cc4nc3-c3ccccc3)cc2)CC1 | cell-free assay |  |  | 0.5 µM | remaining signal | 99.3% |
| Cc1nn(C)cc1-c1nc2c(N3CCN(Cc4ccc(Cl)cc4)CC3)c(Cl)cnc2[nH]1 | binding |  | competition with immobilised ligand | 1 µM | remaining binding | 85% |
| Cn1cc(-c2cc(F)cc(N3CCn4c(cc5c4CCCC5)C3=O)c2CO)cc(Nc2ccc(N3CCN(C4COC4)CC3)cn2)c1=O | enzyme activity | inhibitor |  | 0.1 µM | inhibition | 11% |
| COc1ncccc1-c1cnn2ccc(N3CCN(C(=O)OC(C)C)CC3)nc12 | binding |  | competition with immobilised ligand | 1 µM | remaining binding | 99% |
